Reference: ChEMBL document CHEMBL1123566, “Synthesis and cardiac electrophysiological activity of 2- and 3-[(substituted phenyl)alkyl]quinuclidines. Structure-activity relationships” (1987)
Several values for one entry are separate records, joined by “and”; a condition that tells them apart may be missing. Equal entries are not always repeated.

Legend:
[1] = species on record: Canis familiaris; experiment: In vitro electrophysiological evaluation in canine cardiac ventricular muscle reported as % change for conduction time(CT) at 10 uM at 0.1-30 uM concentration range; Minimal (<10% decrease or increase in CT).; format: functional, Canis lupus familiaris, Muscle tissue
[2] = species on record: Canis familiaris; experiment: In vitro electrophysiological evaluation in canine cardiac ventricular muscle reported as % change for conduction time(CT) at 10 uM at 0.1-10 uM concentration range; Minimal (<10% decrease or increase in CT).; format: functional, Canis lupus familiaris, Muscle tissue
[3] = system: Canis familiaris; experiment: Left ventricular refractory period was determined by intraduodenal administration of 30 mg/kg (high dose) of compound in anesthetized dogs. Value was reported for experiment 1; format: functional, Canis lupus familiaris, Cardiac ventricle
Procedure, shortened: (§1)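 Anesthetized dogs received two intraduodenal doses, the second cumulative (low dose/high dose). Left ventricular FRP and CT were measured 15, 30 and 45 min after dosing. Heart rate and mean blood pressure were taken during nonpacing intervals. Values are percent change from control. The vehicle was 5% dextrose in water/tragacanth. Activity was defined as ≥12% prolongation of FRP or CT.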

[4] = system: Canis familiaris; experiment: Mean arterial blood pressure was determined by intraduodenal administration of 10 mg/kg (low dose)of compound in anesthetized dogs. Value was reported for experiment 2; format: functional, Canis lupus familiaris
[5] = system: Canis familiaris; experiment: Mean arterial blood pressure was determined by intraduodenal administration of 10 mg/kg (low dose)of compound in anesthetized dogs. Value was reported for experiment 1; format: functional, Canis lupus familiaris
[6] = system: Canis familiaris; experiment: Heart rate was determined by intraduodenal administration of 10 mg/kg (low dose) of compound in anesthetized dogs. Value was reported for experiment 2; format: functional, Canis lupus familiaris
Procedure, shortened: (§2)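 Anesthetized dogs; compound given intraduodenally, generally as two doses, the second a cumulative (high) dose. LV functional refractory period and conduction time measured 15, 30 and 45 min after dosing; heart rate and blood pressure measured during nonpacing intervals. Values are % change from control, given per individual animal. Active if FRP or CT prolonged by ≥12%.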

[7] = species on record: Canis familiaris; experiment: In vitro electrophysiological evaluation in canine cardiac Purkinje fibres reported as percent change Vmax at 10 uM at concentration range of 0.1-30 uM; Minimal (<10% decrease or increase in V max).; format: functional, organism-based; settings: Canis lupus familiaris, Purkinje fiber
Procedure, shortened: (§3)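 Canine cardiac Purkinje fibres, intracellular microelectrode recording, paced at a basic cycle length of 1 s. APD95 and Vmax read simultaneously. Compound: 10 mM stock in deionized water, diluted into Tyrode's solution, tested over the stated concentration range. Each fibre used once as its own control. Result is % change from control, given at 10 µM or as the maximum with its concentration. M = <10% decrease or an increase in Vmax.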

[8] = species on record: Canis familiaris; experiment: In vitro electrophysiological activity in canine cardiac occurred is 1 uM; format: functional, Canis lupus familiaris, Heart
[9] = system: Canis familiaris; experiment: Mean arterial blood pressure was determined by intraduodenal administration of 30 mg/kg (high dose) of compound in anesthetized dogs. Value was reported for experiment 1; format: functional, Canis lupus familiaris
[10] = system: Canis familiaris; experiment: Left ventricular refractory period was determined by intraduodenal administration of 10 mg/kg (low dose) of compound in anesthetized dogs. Value was reported for experiment 1; format: functional, Canis lupus familiaris, Cardiac ventricle; procedure, shortened: as §1
[11] = system: Canis familiaris; experiment: Mean arterial blood pressure was determined by intraduodenal administration of 30 mg/kg (high dose) of compound in anesthetized dogs. Value was reported for experiment 2; format: functional, Canis lupus familiaris
[12] = species on record: Canis familiaris; experiment: In vitro electrophysiological evaluation in canine cardiac ventricular muscle reported as maximum % change for conduction time(CT) at 0.1-10 uM concentration range; Minimal (<10% decrease or increase in CT).; format: functional, Canis lupus familiaris, Muscle tissue
Procedure, shortened: (§4)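 Canine right ventricle and papillary muscle strips in oxygenated Tyrode's solution, fitted with stimulating and recording electrodes. The extra-stimulus conduction-interval method was adapted for in vitro use. FRP and CT were read from a conduction-interval curve before and after various compound concentrations, and expressed as percent change from control. Compounds were taken from 10 mM deionized-water stock into Tyrode's. Each strip was used once as its own control.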

[13] = species on record: Canis familiaris; experiment: In vitro electrophysiological evaluation in canine cardiac Purkinje fibres reported as % change for action potential duration at a concentration of 10 uM; format: functional, Canis lupus familiaris, Purkinje fiber; procedure, shortened: as §3
[14] = system: Canis familiaris; experiment: Left ventricular refractory period was determined by intraduodenal administration of 10 mg/kg (low dose) of compound in anesthetized dogs. Value was reported for experiment 2; format: functional, Canis lupus familiaris, Cardiac ventricle; procedure, shortened: as §1
[15] = species on record: Canis familiaris; experiment: In vitro electrophysiological evaluation in canine cardiac occurred is 30 uM; format: functional; settings: Canis lupus familiaris; Heart
[16] = system: Canis familiaris; experiment: Left ventricular refractory period was determined by intraduodenal administration of 30 mg/kg (high dose) of compound in anesthetized dogs. Value was reported for experiment 2; format: functional, Canis lupus familiaris, Cardiac ventricle; procedure, shortened: as §1
[17] = species on record: Canis familiaris; experiment: In vitro electrophysiological evaluation in canine cardiac ventricular muscle reported as maximum % change for functional refractory period (FRP) at 0.1-30 uM concentration range; concentration at which it occurred is 1 uM.; parameters: species or system Canis lupus familiaris, Muscle tissue; procedure, shortened: as §4
[18] = species on record: Canis familiaris; experiment: In vitro electrophysiological evaluation in canine cardiac ventricular muscle reported as maximum % change for functional refractory period (FRP) at 0.1-10 uM concentration range; concentration at which it occurred is 1 uM.; parameters: species or system Canis lupus familiaris, Muscle tissue; procedure, shortened: as §4
[19] = system: Canis familiaris; experiment: Heart rate was determined by intraduodenal administration of 10 mg/kg (low dose) of compound in anesthetized dogs. Value was reported for experiment 1; format: functional, Canis lupus familiaris; procedure, shortened: as §2
[20] = species on record: Canis familiaris; experiment: In vitro electrophysiological evaluation in canine cardiac ventricular muscle reported as % change for the functional refractory period (FRP) at 10 uM at concentration range of 0.1-30 uM; parameters: species or system Canis lupus familiaris, Muscle tissue; procedure, shortened: as §4
[21] = species on record: Canis familiaris; experiment: In vitro electrophysiological evaluation in canine cardiac Purkinje fibres reported as percent change Vmax at 10 uM at concentration range of 0.1-30 uM; format: functional; settings: Canis lupus familiaris, Purkinje fiber; procedure, shortened: as §3
[22] = species on record: Canis familiaris; experiment: In vitro electrophysiological evaluation in canine cardiac ventricular muscle reported as maximum % change for conduction time(CT) at 0.1-30 uM concentration range; Minimal (<10% decrease or increase in CT).; format: functional, Canis lupus familiaris, Muscle tissue; procedure, shortened: as §4
[23] = species on record: Canis familiaris; experiment: In vitro electrophysiological evaluation in canine cardiac ventricular muscle reported as % change for the functional refractory period (FRP) at 10 uM at concentration range of 0.1-10 uM; parameters: species or system Canis lupus familiaris, Muscle tissue; procedure, shortened: as §4
[24] = system: Canis familiaris; experiment: Conduction time was determined by intraduodenal administration of 30 mg/kg (high dose) of compound in anesthetized dogs. Value was reported for experiment 1; format: functional, Canis lupus familiaris; procedure, shortened: as §2
[25] = system: Canis familiaris; experiment: Conduction time was determined by intraduodenal administration of 30 mg/kg (high dose)of compound in anesthetized dogs. Value was reported for experiment 2; format: functional, Canis lupus familiaris; procedure, shortened: as §2
[26] = system: Canis familiaris; experiment: Heart rate was determined by intraduodenal administration of 30 mg/kg (high dose) of compound in anesthetized dogs. Value was reported for experiment 2; format: functional, Canis lupus familiaris; procedure, shortened: as §2
[27] = species on record: Canis familiaris; experiment: In vitro electrophysiological evaluation in canine cardiac ventricular muscle reported as maximum % change for functional refractory period (FRP) at 0.1-30 uM concentration range; concentration at which it occurred is 30 uM.; parameters: species or system Canis lupus familiaris, Muscle tissue; procedure, shortened: as §4
[28] = system: Canis familiaris; experiment: Conduction time was determined by intraduodenal administration of 10 mg/kg (low dose)of compound in anesthetized dogs. Value was reported for experiment 2; format: functional, Canis lupus familiaris; procedure, shortened: as §2
[29] = species on record: Canis familiaris; experiment: In vitro electrophysiological evaluation in canine cardiac Purkinje fibres reported as % change for action potential duration at 10 uM at 0.1-30 uM concentration range; format: functional, Canis lupus familiaris, Purkinje fiber; procedure, shortened: as §3
[30] = system: Canis familiaris; experiment: Conduction time was determined by intraduodenal administration of 10 mg/kg (low dose) of compound in anesthetized dogs. Value was reported for experiment 1; format: functional, Canis lupus familiaris; procedure, shortened: as §2
[31] = system: Canis familiaris; experiment: Heart rate was determined by intraduodenal administration of 30 mg/kg (high dose) of compound in anesthetized dogs. Value was reported for experiment 1; format: functional, Canis lupus familiaris; procedure, shortened: as §2

Cl.O=C(CCC1C(=O)C2CCN1CC2)c1ccc(Cl)cc1 (stereo unspecified)
CT [1]: <10%
CT [2]: <10%
LV FRP [3]: 15%
Mean blood pressure [4]: 18%
Mean blood pressure [5]: -5%
HR [6]: -15%
Vmax [7]: < 10%
APD95 [8]: 14% and 12%
Mean blood pressure [9]: 0%
LV FRP [10]: 15%
Mean blood pressure [11]: 23%
CT [12]: <10%
APD95 [13]: 13%
LV FRP [14]: 12%
Vmax [15]: -26% and -18%
LV FRP [16]: 6%
FRP [17]: 15%
FRP [18]: 22%
HR [19]: -13%
FRP [20]: 10%
Vmax [21]: -10%
CT [22]: <10%
FRP [23]: 17%
CT [24]: 14%
CT [25]: 13%
HR [26]: -21%
FRP [27]: -9%
CT [28]: 4%
APD95 [29]: 5%
CT [30]: 5%
HR [31]: -18%
